Most compounds without a hit are left out; they make up all but 3.4% or so of the library.
PKD1 kinase inh – PKD1 (human) kinase inhibition; 200,000 tested, 0.056% active; Q15139; inhibition, % (test concentration not listed); PKD1 kinase fluorescence polarization assay; AID 797; in the data active = inhibition above about 50%
p97 ATPase inh – blocks human p97 ATPase activity; P55072; recombinant p97 ATPase, Kinase-Glo ATP luminescence, 3 h; 220,000 tested, 0.42% active; AID 1481; inhibition, % at 8 µM; in the data active = inhibition above about 15%;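 also: 0% = DMSO vehicle and 100% = wells lacking enzyme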
MDM2 E3 inh – Mdm2 E3 ligase (human) inhibition; signal enhancement, % at 5 µM; 210,000 tested, 0.11% active; cell-based MDM2 ubiquitination luciferase reporter, 2 h; 0 = plate control, 100 = twice control, blank-subtracted; Q00987;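 active = signal enhancement of 30% or more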;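 also: luminescence tracks abundance of the self-degrading MDM2-luciferase fusion protein; higher signal means inhibition of MDM2 E3 ligase activity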
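test system = mammalian cells stably expressing self-ubiquitinating, self-degrading MDM2 E3–luciferase fusion | quantity = 2000 cells/well | incubation = cell settling 4 h, compound treatment 2 h, both 37 °C | signal = luminescence with SteadyLite reagent, 15 min at room temperature | evaluation = % enhancement relative to plate controls after blank subtraction | benchmarks = plate controls and plate blanks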
Cl transport mod – KCC2 (human) Cl- transport modulation. KCC2 cells, thallium flux FluoZin-2 fluorescence. B-score of Tl+ flux slope (higher = more flux/activation; lower = inhibition) at 10 µM. 190,000 tested, 2.2% active. AID 1456;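 active = thallium flux slope and its plate-corrected score both differing from the plate sample mean at a set confidence after two filtering rounds, in either direction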;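 also: slope of fluorescence scaled to starting intensity during 10 to 20 s after thallium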
DTT redox prof – compounds producing H2O2 with reducing agent – biochemical, NIH compound library profiling, artefact control for MLSCN library redox annotation, primary screen | AID 878 | 200,000 tested, 0.03% active | activation, % at 10 µM | DTT-dependent redox cycling H2O2, phenol red/HRP absorbance; 100% = 100 µM peroxide control, 0% = buffer;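 active = activation of at least 50% relative to the plate's high and low controls in the primary single-dose screen; inactive = activation below 50%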;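 also: compound incubated with DTT at 0.8 mM final as the reducing agent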
ROMK primary – modulates human ROMK potassium channel activity. AID 1918. P48048. Tet-inducible ROMK, thallium flux fluorescence; actives lie on both sides. B-score at 10 µM. 130,000 tested, 2% active;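 active = signal ratio slope over the read window, or its plate-corrected B-score, at least 3 SD from the plate mean, either direction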;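 also: B-score of the F/F0 ratio slope over 7 to 12 s after thallium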
Target sequence (P48048 whole entry, looked up): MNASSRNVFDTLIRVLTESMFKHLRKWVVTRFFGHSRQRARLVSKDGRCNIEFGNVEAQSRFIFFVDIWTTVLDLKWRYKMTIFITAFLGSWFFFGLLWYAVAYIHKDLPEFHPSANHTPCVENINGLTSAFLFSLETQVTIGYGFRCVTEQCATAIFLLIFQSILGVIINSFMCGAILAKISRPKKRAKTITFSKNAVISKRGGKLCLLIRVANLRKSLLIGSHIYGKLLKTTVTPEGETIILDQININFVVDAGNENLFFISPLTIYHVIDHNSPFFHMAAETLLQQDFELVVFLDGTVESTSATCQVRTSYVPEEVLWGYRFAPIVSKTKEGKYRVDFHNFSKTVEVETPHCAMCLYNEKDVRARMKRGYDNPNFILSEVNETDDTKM
KCC2 secondary – confirmation of human KCC2 transport modulators; shares compounds with Cl transport mod; HEK293-KCC2, thallium flux, FluoZin2 fluorescence; hits give high values; normalised thallium flux (F/F0 slope) at 10 µM; 3,700 tested, 15% active;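 active = thallium flux slope above the same plate's solvent-only control mean plus 3 SD; inconclusive = the two replicate wells disagree; inactive = no significant difference from solvent-only control wells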
KCC2 bumet counter – thallium flux despite bumetanide block in KCC2 cells, secondary assay 3. normalized thallium flux at 10 µM. 3,700 tested, 49% active. shares compounds with Cl transport mod. HEK293-KCC2 + bumetanide/ouabain, thallium flux FluoZin2; hits give high values;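 active = thallium entry rate above the same plate's blocked-transporter control wells by more than 3 SD; inconclusive = the two repeat wells disagree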;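 also: raw slope of fluorescence over initial fluorescence between 10 and 20 s after thallium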
KCC2 secondary2 – confirmation of human KCC2 transport modulators | shares compounds with Cl transport mod | HEK293-KCC2, thallium flux FluoZin2 fluorescence; actives lie on both sides; F/F0 rise rate, 10–20 s post-thallium | normalized thallium flux at 10 µM | 3,700 tested, 23% active;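 active = thallium flux slope more than 3 SD above or below the plate's solvent-only control mean, mostly below; inconclusive = the two repeat wells disagreed; inactive = no significant shift from solvent-only controls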;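 also: raw slope with 0.1% DMSO as baseline and bumetanide as block control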
HEK293 Tl flux – parental HEK flux effect, counter-screen; shares compounds with Cl transport mod; HEK293 parental cells, thallium flux FluoZin2, ouabain; baseline-ratio fluorescence slope, 10–20 s after thallium; thallium flux rate (normalised fluorescence) at 10 µM; 3,700 tested, 46% active; AID 1716;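 active = thallium flux rate significantly above the same plate's solvent-only control wells, beyond their mean plus 3 SD; inconclusive = the two replicate wells gave conflicting results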
KCC2 ouabain – confirmation of human KCC2 modulators with ouabain. shares compounds with Cl transport mod. HEK293-KCC2, thallium flux FluoZin2 fluorescence; bidirectional: low = inhibitor, high = activator. raw Tl+ flux slope (below DMSO = inhibition, above = activation) at 10 µM. 3,700 tested, 48% active;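 active = thallium flux slope beyond 3 SD from same-plate DMSO control mean in most replicates, usually higher, sometimes lower; inconclusive = repeat tests gave conflicting results; inactive = no significant difference from controls in most replicates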;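 also: slope of initial-normalized fluorescence between seconds 10 and 20 after thallium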
HEK293 Tl flux2 – acts in parental HEK cells, second KCC2 counter-screen; AID 1718; thallium flux slope at 10 µM; shares compounds with Cl transport mod; 3,700 tested, 33% active; HEK293 parental, thallium flux FluoZin-2 fluorescence slope;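 active = thallium flux slope above the same plate's solvent-control mean plus 3 SD in both duplicate wells; inconclusive = duplicate wells that disagreed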;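 also: run without ouabain in cells lacking the KCC2 cotransporter; slope of fluorescence scaled to its starting value between 10 and 20 s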
An asterisk follows results filed as active; u = inconclusive; x = no result given.

SMILES	PKD1 kinase inh	p97 ATPase inh	MDM2 E3 inh	Cl transport mod	DTT redox prof	ROMK primary	KCC2 secondary	KCC2 bumet counter	KCC2 secondary2	HEK293 Tl flux	KCC2 ouabain	HEK293 Tl flux2
COC(=O)c1sccc1NC(=O)CC1C(=O)NCCN1C(=O)c1ccccc1 (centres undefined)	x	7	-4	-0.86	x	-1.1	x	x	x	x	x	x
CN1C(C(=O)NCc2cccc(Br)c2)CC2Cn3c(nc4cc(Cl)c(Cl)cc43)C21 (centres undefined)	x	x	1	-3.4*	x	x	0.0085	0.0061	0.033	0.0074	0.018	0.01
Cc1ccc(/C=C2\NC(=S)NC2=O)cc1[N+](=O)[O-]	3	-3	-15	3*	-2	-1.9	0.015	0.0041	0.03	0.007	0.018	0.0087
C=CCn1c(O)c(N=NC(=S)Nc2ccc(OC)c(Cl)c2)c2ccccc21	-7	8	-4	21*	0	0.34	0.0065	0.029*	0.035	0.024*	0.028*	0.016*
COc1ccc(C)cc1-n1nnnc1SCC(=O)N1CCC(C(=O)Nc2nccs2)CC1	10	-6	-7	-0.42	2	-0.52	x	x	x	x	x	x
C/C(=N\NC(=S)NCc1ccccc1)c1ccc(Br)cc1	3	0	1	1.6	1	0.67	x	x	x	x	x	x
CC(=O)Nc1nnc(SCC(=O)N2CCN(Cc3ccccc3)CC2)s1	2	-4	x	0.025	-1	-0.6	x	x	x	x	x	x
COCC(C)NC(=O)CSc1nnc(-c2cccc(S(=O)(=O)N3CCCCC3)c2)o1 (centres undefined)	1	-1	-10	-0.0059	0	0.064	x	x	x	x	x	x
O=C(CN(c1ccc2c(c1)OCCO2)S(=O)(=O)c1ccccc1)N1CCN(Cc2ccccc2)CC1	-8	4	-19	-4.1*	1	-1.2	0.0061	u	0.023*	0.0072	u	0.01
COc1cccc(NC(=S)NNC(=O)c2ccccc2OC(F)F)c1	-6	1	-20	2.4	-4	x	x	x	x	x	x	x
COc1cccc(-c2cc(C(F)(F)F)nc(-n3cc(C)cn3)n2)c1	-4	-6	-9	0.79	0	0.38	x	x	x	x	x	x
O=C(CCCN1C(=O)c2cccc3cccc(c23)C1=O)N1CCc2ccccc2C1	-4	-4	-61	-4.1*	2	x	0.015	u	0.024*	0.0058*	0.012*	0.0087
CNC(=S)Nc1cc(Cl)ccc1Oc1ccccc1	-4	3	3	0.35	0	-0.48	x	x	x	x	x	x
COc1cc(Cl)c(C)cc1NC(=O)CN(C)Cc1cccc(OC)c1OC	3	-10	-21	-3.6*	-2	-0.61	0.0078	0.0042	0.028	0.0061*	0.018	u
CCOC(=O)Cn1nc(C)c(NC(=O)COc2ccc([N+](=O)[O-])c(C)c2)c1C	-2	1	-4	1.6	-1	0.14	x	x	x	x	x	x
O=C(NCCCCc1ccccc1)C1CC(c2ccccc2[N+](=O)[O-])=NO1 (centres undefined)	-1	-1	-1	-6.4*	2	x	0.006	0.0046	0.021*	0.0074	0.013*	0.0092
O=C1NCC(O)=C1C=NCCO	-6	-3	-3	x	1	x	0.0062	0.0051	0.031	0.0078	0.018	0.012
Cc1nn(CCCC(=O)N2CCc3ccccc3C2)c(=O)c2cc3sccc3n12	-6	-4	-9	-6.5*	0	x	0.0058	0.0051	u	u	0.012*	0.011
COc1ccc(CN2C(=O)/C(=C/c3ccc(-c4ccc(Cl)c(C(=O)O)c4)o3)SC2=S)cc1	2	8	-8	-1.8	0	-0.31	x	x	x	x	x	x
COc1ccccc1/C=C/C=N/N1CCN(Cc2ccc(Cl)cc2)CC1	-2	2	-13	-0.17	-4	-0.45	x	x	x	x	x	x
COc1cc(/C=N/N(C)c2ccccc2)ccc1O	1	1	-17	-4.1*	0	-0.51	0.006	0.0047	0.025*	0.0069	u	0.01
O=C(NC(=S)NCc1ccc(F)cc1)c1ccccc1	-9	-4	-6	48*	-1	-1.4	0.027*	0.053*	0.039*	0.021*	0.029*	0.023*
COC(=O)c1ccccc1NC(=O)CSc1n[nH]c(-c2cccnc2)n1	-2	8	4	-0.38	0	-0.49	x	x	x	x	x	x
c1ccc(N2CCN(c3ccccc3)C2c2cccs2)cc1	2	3	36*	-5.5*	2	x	0.0091	0.0052	0.029	0.0076	0.022	0.011
CCOC(=O)N1CCN(C(=S)NC(=O)c2ccc(F)cc2)CC1	4	2	-13	4.2*	0	0.57	0.017	0.011*	0.033	0.013*	0.02	0.016*
SMILES	PKD1 kinase inh	p97 ATPase inh	MDM2 E3 inh	Cl transport mod	DTT redox prof	ROMK primary	KCC2 secondary	KCC2 bumet counter	KCC2 secondary2	HEK293 Tl flux	KCC2 ouabain	HEK293 Tl flux2
CCC(=O)N/C=C/n1cnc2cc(C(F)(F)F)ccc21	6	1	-12	1.1	2	x	x	x	x	x	x	x
Cc1cccc(N2C(=O)CS/C2=N\NC(=O)c2ccc(Br)cc2)c1C	5	3	-4	7.9*	4	x	0.006	0.035*	0.036	0.023*	0.034*	0.024*
O=C(COc1ccc2ccccc2c1)NNC(=O)c1ccc([N+](=O)[O-])cc1	-2	8	8	-2.8	-1	x	x	x	x	x	x	x
CCCCC(=O)N(CCC)CCC	x	-2	-13	-0.37	x	x	x	x	x	x	x	x
O=C(Nc1ccccn1)c1ccc(COc2ccccc2Cl)o1	-13	-7	-7	-4*	0	-0.49	0.0069	0.0047	0.024*	0.0073	0.015*	0.01
CCCCC1=CC2=CC(=O)C(C)(OC(=O)CC)C(=O)C2=CN1CCc1c[nH]c2ccccc12 (centres undefined)	x	x	-2	0.07	x	x	x	x	x	x	x	x

Screening results from PubChem.
